Measurements as given in ChEMBL document CHEMBL1142699 (J Med Chem, 2005).
Numbered stars: 1 amine (or outer) side, 2 acyl side, 3 side chain; on linkers, the order of the positions; unused ones are H or OH. Square brackets hold non-standard residues; d marks the D form. Peptide text beside a SMILES is read from it. * marks the point of attachment. X1 = N[C@@H](Cc1ccccc1)CN(CC(=O)[*:2])[*:1]; Phe(4-F) = N[C@@H](Cc1ccc(F)cc1)C(=O)O; N(NH2)2 = NN(N)*; NHNH2 = NN*

How the values were obtained:
[1] = molecular target: Nociceptin receptor (Cavia porcellus) (UniProt P47748); test: Maximal inhibition of electrically evoked contraction of guinea pig ileum; Effect evident only in some tissues; assay type: functional, tissue-based; details: filed as agonist
[2] = molecular target: Nociceptin receptor (Mus musculus) (UniProt P35377); test: Inhibition of electrically evoked contraction of mouse vas deferens; Effect evident only in some tissues; assay type: functional; details: filed as agonist
[3] = molecular target: Nociceptin receptor (Mus musculus) (UniProt P35377); test: Maximal inhibition of electrically evoked contraction of mouse vas deferens; Effect evident only in some tissues; assay type: functional; details: filed as agonist
[4] = molecular target: Nociceptin receptor (Cavia porcellus) (UniProt P47748); test: Antagonistic potency against N/OFQ in electrically evoked contractions of guinea pig ileum at 1 uM; assay type: functional, tissue-based
[5] = molecular target: Nociceptin receptor (Cavia porcellus) (UniProt P47748); test: Inhibition of electrically evoked contraction of guinea pig ileum; Effect evident only in some tissues; assay type: functional, tissue-based; details: filed as agonist
[6] = molecular target: Nociceptin receptor (Mus musculus) (UniProt P35377); test: Antagonistic potency against N/OFQ in electrically evoked contraction of mouse vas deferens at 1 uM; assay type: functional, tissue-based
Method in brief: (§1)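 Male Swiss mice (25-30 g). Vas deferens in 5 mL baths of Mg2+-free Krebs at 33 °C, 0.3 g tension, field-stimulated with supramaximal 1 ms pulses at 0.05 Hz, isotonic recording.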

[7] = molecular target: Nociceptin receptor (Mus musculus) (UniProt P35377); test: Maximal inhibition of electrically evoked contraction of mouse vas deferens; assay type: functional, tissue-based
[8] = molecular target: Nociceptin receptor (Mus musculus) (UniProt P35377); test: Antagonistic potency against N/OFQ in electrically evoked contraction of mouse vas deferens at 0.1 uM; assay type: functional, tissue-based; method in brief: as §1
[9] = molecular target: Nociceptin receptor (Cavia porcellus) (UniProt P47748); test: Maximal inhibition of electrically evoked contraction of guinea pig ileum; assay type: functional, tissue-based
Nociceptin receptor = Nociceptin receptor (Homo sapiens, UniProt P41146); test: Receptor binding affinity for recombinant human N/OFQ peptide receptor (NOP) expressed in chinese hamster ovary cells; assay type: cell-based, CHO
Nociceptin receptor, sequence (P41146 whole entry): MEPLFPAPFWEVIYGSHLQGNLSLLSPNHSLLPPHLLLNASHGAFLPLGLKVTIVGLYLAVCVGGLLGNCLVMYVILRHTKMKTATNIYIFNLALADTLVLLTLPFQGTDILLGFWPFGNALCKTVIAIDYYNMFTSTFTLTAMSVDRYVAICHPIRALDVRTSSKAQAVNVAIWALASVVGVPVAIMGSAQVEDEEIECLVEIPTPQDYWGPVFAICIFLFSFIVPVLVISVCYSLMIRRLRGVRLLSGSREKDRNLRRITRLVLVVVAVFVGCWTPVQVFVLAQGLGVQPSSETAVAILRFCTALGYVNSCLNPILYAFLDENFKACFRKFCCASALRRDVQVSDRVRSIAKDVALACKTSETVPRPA

Nociceptin receptor (Mus musculus), sequence (P35377 whole entry): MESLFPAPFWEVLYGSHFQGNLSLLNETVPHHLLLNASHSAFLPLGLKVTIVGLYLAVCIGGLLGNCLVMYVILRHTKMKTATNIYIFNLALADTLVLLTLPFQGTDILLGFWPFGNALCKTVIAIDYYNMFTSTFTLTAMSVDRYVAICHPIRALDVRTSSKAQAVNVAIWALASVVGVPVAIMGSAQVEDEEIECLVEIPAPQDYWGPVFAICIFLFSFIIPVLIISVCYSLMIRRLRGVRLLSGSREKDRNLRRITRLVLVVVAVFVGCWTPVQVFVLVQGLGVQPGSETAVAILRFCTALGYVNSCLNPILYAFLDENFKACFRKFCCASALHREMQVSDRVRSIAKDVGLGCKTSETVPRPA
Nociceptin receptor (Cavia porcellus), sequence (P47748 whole entry): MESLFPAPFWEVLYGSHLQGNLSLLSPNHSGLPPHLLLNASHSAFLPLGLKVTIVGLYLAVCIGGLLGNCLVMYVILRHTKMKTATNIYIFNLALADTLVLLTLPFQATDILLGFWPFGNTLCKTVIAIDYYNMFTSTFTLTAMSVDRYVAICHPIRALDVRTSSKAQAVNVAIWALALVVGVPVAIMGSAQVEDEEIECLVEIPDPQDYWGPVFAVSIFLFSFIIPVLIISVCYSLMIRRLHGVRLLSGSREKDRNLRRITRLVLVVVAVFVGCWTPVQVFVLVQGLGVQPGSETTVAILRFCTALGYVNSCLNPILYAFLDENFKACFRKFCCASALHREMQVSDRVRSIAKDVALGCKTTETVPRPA

Row | Compound | Emax [1] | Activity [2] | Emax [3] | pKb [4] | Log EC50 [5] | pKb [6] | Emax [7] [%] | pKb [8] | pKb ([8]; Cavia porcellus) | Emax [9] [%] | Ki (Nociceptin receptor) [nM]
1 | C[C@H](NC(=O)CNC(=O)[C@@H](NC(=O)[C@H](Cc1ccccc1)NC(=O)CNC(=O)CNC[C@@H](N)Cc1ccccc1)[C@@H](C)O)C(=O)N[C@@H](CCCN=C(N)N)C(=O)N[C@@H](CCCCN)C(=O)N[C@@H](CO)C(=O)N[C@@H](C)C(=O)N[C@@H](CCCN=C(N)N)C(=O)N[C@@H](CCCCN)C(=O)N[C@@H](CCCN=C(N)N)C(=O)N[C@@H](CCCCN)C(=O)N[C@@H](CC(N)=O)C(=O)N[C@@H](CCC(=O)N(N)N)C(=O)NN (H-[X1]GFTGARKSARKRKNE(N(NH2)2)-NHNH2) | Agonist | Agonist | Agonist | 7.47 | Agonist | 8.04 | – | – | – | – | –
2 | C[C@H](NC(=O)CNC(=O)[C@@H](NC(=O)[C@H](Cc1ccc(F)cc1)NC(=O)CNC(=O)CNC[C@@H](N)Cc1ccccc1)[C@@H](C)O)C(=O)N[C@@H](CCCN=C(N)N)C(=O)N[C@@H](CCCCN)C(=O)N[C@@H](CO)C(=O)N[C@@H](C)C(=O)N[C@@H](CCCN=C(N)N)C(=O)N[C@@H](CCCCN)C(=O)N[C@@H](CCCN=C(N)N)C(=O)N[C@@H](CCCCN)C(=O)N[C@@H](CC(N)=O)C(=O)N[C@@H](CCC(=O)N(N)N)C(=O)NN (H-[X1]G[Phe(4-F)]TGARKSARKRKNE(N(NH2)2)-NHNH2) | Agonist | – | – | – | Agonist | – | 53 | 9.2 | 8.48 | – | –
3 | C[C@H](NC(=O)CNC(=O)[C@@H](NC(=O)[C@H](Cc1ccc(F)cc1)NC(=O)CNC(=O)CNC(=O)CNCc1ccccc1)[C@@H](C)O)C(=O)N[C@@H](CCCN=C(N)N)C(=O)N[C@@H](CCCCN)C(=O)N[C@@H](CO)C(=O)N[C@@H](C)C(=O)N[C@@H](CCCN=C(N)N)C(=O)N[C@@H](CCCCN)C(=O)N[C@@H](CCCN=C(N)N)C(=O)N[C@@H](CCCCN)C(=O)N[C@@H](CC(N)=O)C(=O)N[C@@H](CCC(=O)N(N)N)C(=O)NN | Agonist | Agonist | Agonist | – | Agonist | – | – | 7.97 | 7.82 | – | –
4 | C[C@H](NC(=O)CNC(=O)[C@@H](NC(=O)[C@H](Cc1ccc(F)cc1)NC(=O)CNC(=O)CNC(=O)[C@@H](N)Cc1ccccc1)[C@@H](C)O)C(=O)N[C@@H](CCCN=C(N)N)C(=O)N[C@@H](CCCCN)C(=O)N[C@@H](CO)C(=O)N[C@@H](C)C(=O)N[C@@H](CCCN=C(N)N)C(=O)N[C@@H](CCCCN)C(=O)N[C@@H](CCCN=C(N)N)C(=O)N[C@@H](CCCCN)C(=O)N[C@@H](CC(N)=O)C(=O)N[C@@H](CCC(=O)N(N)N)C(=O)NN | – | – | – | – | – | – | 94 | – | – | 55 | –
5 | CC(C)C[C@H](NC(=O)[C@H](CCCCN)NC(=O)[C@H](CCCN=C(N)N)NC(=O)[C@H](C)NC(=O)[C@H](CO)NC(=O)[C@H](CCCCN)NC(=O)[C@H](CCCN=C(N)N)NC(=O)[C@H](C)NC(=O)CNC(=O)[C@@H](NC(=O)[C@H](Cc1ccc(F)cc1)NC(=O)CNC(=O)CNC(=O)CNCc1ccccc1)[C@@H](C)O)C(=O)N[C@@H](C)C(=O)N[C@@H](CC(N)=O)C(=O)N[C@@H](CCC(N)=O)C(N)=O | Agonist | Agonist | Agonist | 7.16 | Agonist | 6.61 | – | – | – | – | –
6 | C[C@H](NC(=O)CNC(=O)[C@@H](NC(=O)[C@H](Cc1ccccc1)NC(=O)CNC(=O)CNC(=O)CNCc1ccccc1)[C@@H](C)O)C(=O)N[C@@H](CCCN=C(N)N)C(=O)N[C@@H](CCCCN)C(=O)N[C@@H](CO)C(=O)N[C@@H](C)C(=O)N[C@@H](CCCN=C(N)N)C(=O)N[C@@H](CCCCN)C(=O)N[C@@H](CCCN=C(N)N)C(=O)N[C@@H](CCCCN)C(=O)N[C@@H](CC(N)=O)C(=O)N[C@@H](CCC(N)=O)C(N)=O | – | – | – | – | – | – | – | – | – | – | 0.129
7 | CC(C)C[C@H](NC(=O)[C@H](CCCCN)NC(=O)[C@H](CCCNC(=N)N)NC(=O)[C@H](C)NC(=O)[C@H](CO)NC(=O)[C@H](CCCCN)NC(=O)[C@H](CCCNC(=N)N)NC(=O)[C@H](C)NC(=O)CNC(=O)[C@@H](NC(=O)[C@H](Cc1ccccc1)NC(=O)CNC(=O)CNC(=O)[C@@H](N)Cc1ccccc1)[C@@H](C)O)C(=O)N[C@@H](C)C(=O)N[C@@H](CC(N)=O)C(=O)N[C@@H](CCC(N)=O)C(=O)O | – | – | – | – | – | – | 95 | – | – | 58 | –
